According to ChEMBL document CHEMBL4396972, “Glycyrrhizic acid derivatives as Dengue virus inhibitors” (Bioorg Med Chem Lett, 2019):
Calls of active or inactive are those of the source. The rule behind the calls is not given here.

Experiments:
dengue virus type 2 [1] = test: Antiviral activity against DENV2 16681 infected in African green monkey Vero E6 cells assessed as reduction in virus induced cytopathic effect at 10 uM measured after 96 hrs by reverse phase contrast microscopy; assay type: functional, organism-based; settings: Vero C1008
In short: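 Vero E6 cells in supporting DMEM infected with DENV2 strain 16681 (MOI 0.01), then treated immediately with compound at 10 μM. After 96 h incubation, cytopathic effect photographed by reverse phase-contrast microscopy and scored semi-quantitatively (−, +, ++, +++) against infected controls.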

dengue virus type 2 [2] = test: Antiviral activity against DENV2 16681 infected in African green monkey Vero E6 cells assessed as inhibitory rate of NS4B positive cells at 10 uM measured after 96 hrs incubation by DAPI staining based immunofluorescence method; assay type: functional; settings: Dengue virus, 16681, Vero C1008, 96 h
In short: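 Vero E6 cells in DMEM infected with DENV2 strain 16681 at MOI 0.01, treated at once with compound (0, 0.1, 1, 10 μM), 96 h. Immunofluorescence with anti-NS4B antibody and DAPI counterstain. Infectivity taken as NS4B-positive cells over DAPI-stained total cells. Inhibitory rate = (1 − NS4B-positive % treated infected / NS4B-positive % mock-treated infected) × 100.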

Vero C1008 = test: Cytotoxicity against African green monkey Vero E6 cells assessed as reduction in survival rate measured after 48 hrs by MTT assay; assay type: cell-based; settings: chlorocebus sabaeus, vero c1008, 48 h
In short: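 MTT viability test on Vero E6 cells in DMEM over a range of compound concentrations. CC50 calculated from survival of treated cells relative to mock cells.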

dengue virus type 2 [3] = test: Antiviral activity against DENV2 16681 infected in African green monkey Vero E6 cells assessed as inhibitory rate of NS4B positive cells measured after 96 hrs incubation by DAPI staining based immunofluorescence method; assay type: functional, organism-based; settings: for IC50: Dengue virus, 16681, Vero C1008, 96 h; for inhibition: Vero C1008
In short: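 Vero E6 cells in DMEM, infected with DENV2 strain 16681 at MOI 0.01 and treated with compound (0, 0.1, 1, 10 μM; single 10 μM for screening). After 96 h, immunofluorescence with anti-NS4B antibody and DAPI nuclear counterstain. Infectivity = NS4B-positive cells / DAPI-stained cells. Inhibitory rate = (1 − NS4B-positive % treated / NS4B-positive % mock-treated infected) × 100. IC50 derived from NS4B-positive percentages across concentrations.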

[4] = Therapeutic index, ratio of CC50 for African green monkey Vero E6 cells to IC50 for DENV2 16681 infected in African green monkey Vero E6 cells; assay type: toxicity, Vero C1008; settings: read-out: Ratio CC50/IC50
In short: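 TI = CC50/IC50. CC50 comes from the Vero E6 MTT survival test. IC50 comes from the NS4B-positive cell fraction by immunofluorescence in DENV2 16681-infected Vero E6 cells (MOI 0.01, 96 h, 0–10 μM).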

dengue virus type 2 [5] = test: Antiviral activity against DENV2 16681 infected in African green monkey Vero E6 cells assessed as reduction in virus induced cytopathic effect measured after 96 hrs by reverse phase contrast microscopy; assay type: functional, organism-based; settings: Vero C1008
In short: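 Vero E6 cells in DMEM infected with DENV2 16681 at MOI 0.01, compound added immediately (screen at 10 μM, then 0, 0.1, 1, 10 μM). Photographed 96 h post infection by phase-contrast microscopy. CPE reduction scored qualitatively (−, +, ++, +++).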

Compound	inhibition (dengue virus type 2 [1])	inhibition at 10 µM (dengue virus type 2 [2])	also measured
COC(=O)[C@H](Cc1ccc(O)cc1)NC(=O)[C@H]1O[C@@H](O[C@H]2[C@@H](O[C@H]3CC[C@]4(C)[C@H]5C(=O)C=C6[C@@H]7C[C@@](C)(C(=O)N[C@@H](Cc8ccc(O)cc8)C(=O)OC)CC[C@]7(C)CC[C@@]6(C)[C@]5(C)CC[C@H]4C3(C)C)O[C@H](C(=O)N[C@@H](Cc3ccc(O)cc3)C(=O)OC)[C@@H](O)[C@@H]2O)[C@H](O)[C@@H](O)[C@@H]1O	inactive		
COC(=O)[C@@]1(C)CC[C@]2(C)CC[C@]3(C)C(=CC(=O)[C@@H]4[C@@]5(C)CC[C@H](O[C@H]6O[C@H](C(=O)N/N=C/c7ccc(N(C)C)cc7)[C@@H](O)[C@H](O)[C@H]6O[C@@H]6O[C@H](C(=O)N/N=C/c7ccc(N(C)C)cc7)[C@@H](O)[C@H](O)[C@H]6O)C(C)(C)[C@@H]5CC[C@]43C)[C@@H]2C1	inactive		
COC(=O)[C@@]1(C)CC[C@]2(C)CC[C@]3(C)C(=CC(=O)[C@@H]4[C@@]5(C)CC[C@H](O[C@H]6O[C@H](C(=O)N/N=C/c7ccc(O)cc7)[C@@H](O)[C@H](O)[C@H]6O[C@@H]6O[C@H](C(=O)N/N=C/c7ccc(O)cc7)[C@@H](O)[C@H](O)[C@H]6O)C(C)(C)[C@@H]5CC[C@]43C)[C@@H]2C1	Active	32.5%	
COC(=O)CCCCCCCCCCNC(=O)[C@H]1O[C@@H](O[C@H]2[C@@H](O[C@H]3CC[C@]4(C)[C@H]5C(=O)C=C6[C@@H]7C[C@@](C)(C(=O)O)CC[C@]7(C)CC[C@@]6(C)[C@]5(C)CC[C@H]4C3(C)C)O[C@H](C(=O)NCCCCCCCCCCC(=O)OC)[C@@H](O)[C@@H]2O)[C@H](O)[C@@H](O)[C@@H]1O	Active	79.5%	CC50 (Vero C1008): > 100 µM; IC50 (dengue virus type 2 [3]): 1.2 µM; inhibition (dengue virus type 2 [3]): Dose-dependent effect; selectivity ratio [4]: > 80; inhibition (dengue virus type 2 [5]): Dose-dependent effect
COC(=O)[C@@H](Cc1c[nH]c2ccccc12)NC(=O)[C@H]1O[C@@H](O[C@H]2[C@@H](O[C@H]3CC[C@]4(C)[C@H]5C(=O)C=C6[C@@H]7C[C@@](C)(C(=O)N[C@H](Cc8c[nH]c9ccccc89)C(=O)OC)CC[C@]7(C)CC[C@@]6(C)[C@]5(C)CC[C@H]4C3(C)C)O[C@H](C(=O)N[C@H](Cc3c[nH]c4ccccc34)C(=O)OC)[C@@H](O)[C@@H]2O)[C@H](O)[C@@H](O)[C@@H]1O	inactive		
COC(=O)[C@@]1(C)CC[C@]2(C)CC[C@]3(C)C(=CC(=O)[C@@H]4[C@@]5(C)CC[C@H](O[C@H]6O[C@H](C(=O)N/N=C/c7ccncc7)[C@@H](O)[C@H](O)[C@H]6O[C@@H]6O[C@H](C(=O)N/N=C/c7ccncc7)[C@@H](O)[C@H](O)[C@H]6O)C(C)(C)[C@@H]5CC[C@]43C)[C@@H]2C1	inactive		
COC(=O)C[C@H](NC(=O)[C@H]1O[C@@H](O[C@H]2[C@@H](O[C@H]3CC[C@]4(C)[C@H]5C(=O)C=C6[C@@H]7C[C@@](C)(C(=O)O)CC[C@]7(C)CC[C@@]6(C)[C@]5(C)CC[C@H]4C3(C)C)O[C@H](C(=O)N[C@@H](CC(=O)OC)C(=O)OC)[C@@H](O)[C@@H]2O)[C@H](O)[C@@H](O)[C@@H]1O)C(=O)O	Active	35.8%	
CC1(C)[C@@H](O[C@H]2O[C@H](C(=O)O)[C@@H](O)[C@H](O)[C@H]2O[C@@H]2O[C@H](C(=O)O)[C@@H](O)[C@H](O)[C@H]2O)CC[C@]2(C)[C@H]3C(=O)C=C4[C@@H]5C[C@@](C)(C(=O)O)CC[C@]5(C)CC[C@@]4(C)[C@]3(C)CC[C@@H]12 [GLYCYRRHIZIN]	Active	70.5%	CC50 (Vero C1008): > 100 µM; IC50 (dengue virus type 2 [3]): 8.1 µM; inhibition (dengue virus type 2 [3]): Dose-dependent effect; selectivity ratio [4]: > 12.3; inhibition (dengue virus type 2 [5]): Dose-dependent effect
CC1(C)[C@@H](O[C@H]2O[C@H](C(=O)N[C@@H](Cc3ccc(O)cc3)C(=O)O)[C@@H](O)[C@H](O)[C@H]2O[C@@H]2O[C@H](C(=O)N[C@@H](Cc3ccc(O)cc3)C(=O)O)[C@@H](O)[C@H](O)[C@H]2O)CC[C@]2(C)[C@H]3C(=O)C=C4[C@@H]5C[C@@](C)(C(=O)N[C@@H](Cc6ccc(O)cc6)C(=O)O)CC[C@]5(C)CC[C@@]4(C)[C@]3(C)CC[C@@H]12	Active	68.5%	CC50 (Vero C1008): > 100 µM; IC50 (dengue virus type 2 [3]): 2.2 µM; inhibition (dengue virus type 2 [3]): Dose-dependent effect; selectivity ratio [4]: > 46.5; inhibition (dengue virus type 2 [5]): Dose-dependent effect
COC(=O)[C@@H](Cc1ccccc1)NC(=O)[C@H]1O[C@@H](O[C@H]2[C@@H](O[C@H]3CC[C@]4(C)[C@H]5C(=O)C=C6[C@@H]7C[C@@](C)(C(=O)N[C@H](Cc8ccccc8)C(=O)OC)CC[C@]7(C)CC[C@@]6(C)[C@]5(C)CC[C@H]4C3(C)C)O[C@H](C(=O)N[C@H](Cc3ccccc3)C(=O)OC)[C@@H](O)[C@@H]2O)[C@H](O)[C@@H](O)[C@@H]1O	inactive		
COC(=O)[C@H](Cc1ccccc1)NC(=O)[C@H]1O[C@@H](O[C@H]2[C@@H](O[C@H]3CC[C@]4(C)[C@H]5C(=O)C=C6[C@@H]7C[C@@](C)(C(=O)N[C@@H](Cc8ccccc8)C(=O)OC)CC[C@]7(C)CC[C@@]6(C)[C@]5(C)CC[C@H]4C3(C)C)O[C@H](C(=O)N[C@@H](Cc3ccccc3)C(=O)OC)[C@@H](O)[C@@H]2O)[C@H](O)[C@@H](O)[C@@H]1O	inactive		
COC(=O)CC[C@H](NC(=O)[C@H]1O[C@@H](O[C@H]2[C@@H](O[C@H]3CC[C@]4(C)[C@H]5C(=O)C=C6[C@@H]7C[C@@](C)(C(=O)N[C@@H](CCC(=O)OC)C(=O)OC)CC[C@]7(C)CC[C@@]6(C)[C@]5(C)CC[C@H]4C3(C)C)O[C@H](C(=O)N[C@@H](CCC(=O)OC)C(=O)OC)[C@@H](O)[C@@H]2O)[C@H](O)[C@@H](O)[C@@H]1O)C(=O)OC	inactive		
COC(=O)[C@@H](CC(C)C)NC(=O)[C@H]1O[C@@H](O[C@H]2[C@@H](O[C@H]3CC[C@]4(C)[C@H]5C(=O)C=C6[C@@H]7C[C@@](C)(C(=O)N[C@H](CC(C)C)C(=O)OC)CC[C@]7(C)CC[C@@]6(C)[C@]5(C)CC[C@H]4C3(C)C)O[C@H](C(=O)N[C@H](CC(C)C)C(=O)OC)[C@@H](O)[C@@H]2O)[C@H](O)[C@@H](O)[C@@H]1O	Active	53.1%	
CC[C@H](C)[C@H](NC(=O)[C@H]1O[C@@H](O[C@H]2[C@@H](O[C@H]3CC[C@]4(C)[C@H]5C(=O)C=C6[C@@H]7C[C@@](C)(C(=O)N[C@H](C(=O)OC)[C@@H](C)CC)CC[C@]7(C)CC[C@@]6(C)[C@]5(C)CC[C@H]4C3(C)C)O[C@H](C(=O)N[C@H](C(=O)OC)[C@@H](C)CC)[C@@H](O)[C@@H]2O)[C@H](O)[C@@H](O)[C@@H]1O)C(=O)OC	inactive		
COC(=O)[C@@H](NC(=O)[C@H]1O[C@@H](O[C@H]2[C@@H](O[C@H]3CC[C@]4(C)[C@H]5C(=O)C=C6[C@@H]7C[C@@](C)(C(=O)N[C@H](C(=O)OC)C(C)C)CC[C@]7(C)CC[C@@]6(C)[C@]5(C)CC[C@H]4C3(C)C)O[C@H](C(=O)N[C@H](C(=O)OC)C(C)C)[C@@H](O)[C@@H]2O)[C@H](O)[C@@H](O)[C@@H]1O)C(C)C	inactive		
COC(=O)[C@H](CC(C)C)NC(=O)[C@H]1O[C@@H](O[C@H]2[C@@H](O[C@H]3CC[C@]4(C)[C@H]5C(=O)C=C6[C@@H]7C[C@@](C)(C(=O)N[C@@H](CC(C)C)C(=O)OC)CC[C@]7(C)CC[C@@]6(C)[C@]5(C)CC[C@H]4C3(C)C)O[C@H](C(=O)N[C@@H](CC(C)C)C(=O)OC)[C@@H](O)[C@@H]2O)[C@H](O)[C@@H](O)[C@@H]1O	inactive		
CC1(C)[C@@H](O[C@H]2O[C@H](C(=O)N[C@@H](Cc3ccccc3)C(=O)O)[C@@H](O)[C@H](O)[C@H]2O[C@@H]2O[C@H](C(=O)N[C@@H](Cc3ccccc3)C(=O)O)[C@@H](O)[C@H](O)[C@H]2O)CC[C@]2(C)[C@H]3C(=O)C=C4[C@@H]5C[C@@](C)(C(=O)N[C@@H](Cc6ccccc6)C(=O)O)CC[C@]5(C)CC[C@@]4(C)[C@]3(C)CC[C@@H]12	inactive		
COC(=O)[C@@]1(C)CC[C@]2(C)CC[C@]3(C)C(=CC(=O)[C@@H]4[C@@]5(C)CC[C@H](O[C@H]6O[C@H](C(=O)NN)[C@@H](O)[C@H](O)[C@H]6O[C@@H]6O[C@H](C(=O)NN)[C@@H](O)[C@H](O)[C@H]6O)C(C)(C)[C@@H]5CC[C@]43C)[C@@H]2C1	inactive		
